In one experiment the target is GluN1/GluN2B receptors (Rattus norvegicus, UniProt P35439+Q00960). The format is cell-based.
Experiment [1] concerns the target GluN1/GluN2A^ΔCTD receptors (Rattus norvegicus, UniProt P35439+Q00959). The format is cell-based. Summed up: (§1)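 Xenopus laevis oocytes were injected with GluN1a:GluN2 RNA at a 1:3 molar ratio (15-30 ng total; 10-20-fold more for CTD-deleted subunits) and kept in ND-96 at 17 °C for 1-5 days. TEVC was run at -60 mV in 116 mM NaCl, 2 mM KCl, 0.3 mM BaCl2, 5 mM HEPES, pH 7.4. […] Full-length controls came from the same batch and day; mean ± s.e.m.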

The target of experiment [2] is GluN1/GluN2C^ΔCTD receptors (Rattus norvegicus, UniProt P35439+Q00961). As to the kind of experiment: Two-electrode voltage clamp of GluN2C CTD-deleted receptors. The format is cell-based. Summed up: (§2)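 Xenopus laevis oocytes were injected with GluN1a and GluN2 RNA at a 1:3 molar ratio. The CTD was removed by a stop codon at GluN1 838K or GluN2C 855K, and 10-20-fold more RNA than wild type was injected. Oocytes were kept in ND-96 at 17 °C for 1-5 days. TEVC was run at -60 mV in Ba2+ buffer (pH 7.4). […] Full-length receptors were run alternately on the same day and oocyte batch. Values are mean ± s.e.m.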
GluN1/GluN2C^ΔCTD receptors, sequence (Q00961 20-842, stated change not applied, other chains not shown): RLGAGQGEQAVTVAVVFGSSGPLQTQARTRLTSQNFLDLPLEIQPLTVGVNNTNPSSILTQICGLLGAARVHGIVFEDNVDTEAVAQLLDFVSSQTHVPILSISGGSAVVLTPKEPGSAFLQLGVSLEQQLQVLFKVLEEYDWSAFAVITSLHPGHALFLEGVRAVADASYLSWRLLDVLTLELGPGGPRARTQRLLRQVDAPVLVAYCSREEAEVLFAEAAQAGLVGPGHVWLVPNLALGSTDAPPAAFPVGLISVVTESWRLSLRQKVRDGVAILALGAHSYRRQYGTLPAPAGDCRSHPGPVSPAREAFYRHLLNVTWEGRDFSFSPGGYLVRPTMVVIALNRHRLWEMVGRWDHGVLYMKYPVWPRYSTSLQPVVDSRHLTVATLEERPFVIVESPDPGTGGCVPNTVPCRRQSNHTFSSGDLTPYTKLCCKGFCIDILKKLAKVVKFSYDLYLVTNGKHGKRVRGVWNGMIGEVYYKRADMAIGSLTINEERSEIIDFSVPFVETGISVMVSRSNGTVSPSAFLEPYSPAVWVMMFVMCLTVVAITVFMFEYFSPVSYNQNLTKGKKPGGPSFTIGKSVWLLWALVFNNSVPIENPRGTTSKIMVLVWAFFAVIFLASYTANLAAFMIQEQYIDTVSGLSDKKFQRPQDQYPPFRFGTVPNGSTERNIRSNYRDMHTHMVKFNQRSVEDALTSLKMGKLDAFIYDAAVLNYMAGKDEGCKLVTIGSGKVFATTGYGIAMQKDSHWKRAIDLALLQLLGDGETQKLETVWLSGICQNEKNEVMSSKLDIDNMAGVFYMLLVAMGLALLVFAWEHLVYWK

Experiment [3] has as its target GluN1^ΔCTD/GluN2A receptors (Rattus norvegicus, UniProt P35439+Q00959). The format is cell-based. The following applies: for effect of GluN1 CTD-deletion on modulator activity at GluN2A receptors: vs GluN1^WT/GluN2A, GNE-8324 30 µM, PAS 100 µM, DQP-1105 50 µM, TCN-201 10 µM (Fig. 4E, 5G-I). The procedure, abridged: as §1
For experiment [4], the system named is GluN1 CTD in neurons expressing GluN1-GFP, GluN2A and GluN1-mCherry. Description: CTD-FRET. As to conditions: 75 µM compound, absence of agonists, imaged 10 min after application (Fig. 8). The format is cell-based, rat. Summed up: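 Rat primary hippocampal neurons were transfected at DIV 7-10 with ~2 µg total DNA (GluN1-GFP, GluN2A, GluN1-mCherry) by lipofection and imaged at 16-18 DIV in 0.87x HBSS, 5 mM HEPES, 1 mM glucose, 2.5 mM MgCl2, 0.5 mM CaCl2. Baseline and 10 min post-compound two-photon FLIM images were taken, each neuron imaged twice, compounds interleaved. Lifetimes were fit single-exponential and analysed blind; two preparations pooled.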

Experiment [5] deals with GluN1^ΔCTD/GluN2D receptors (Rattus norvegicus, UniProt P35439+Q62645). The format is cell-based. Summed up:
as §2

Another experiment addresses GluN1/GluN2D receptors (Rattus norvegicus, UniProt P35439+Q62645). The format is cell-based. Summed up: (§3)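 Oocytes expressed wild-type GluN1a/GluN2 receptors from 15-30 ng RNA (1:3 molar) and were held in ND-96 at 17 °C for 1-5 days. For Ca2+ chelation, 5 mM EGTA (50 nL) was injected 1-2 h before recording, with uninjected and water-injected oocytes as controls. TEVC was run at -60 mV in 116 mM NaCl, 2 mM KCl, 0.3 mM BaCl2, 5 mM HEPES (pH 7.4). […] Values are mean ± s.e.m.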

For experiment [6], the target named is GluN1/GluN2B^ΔCTD receptors (Rattus norvegicus, UniProt P35439+Q00960). The format is cell-based. The following applies: for % potentiation of agonist-evoked current: 10 µM L-glutamate/10 µM glycine (Fig. 2B, 4B).
In another experiment the target is GluN1/GluN2A receptors (Rattus norvegicus, UniProt P35439+Q00959). The format is cell-based. The procedure, abridged: as §1
Experiment [7] has as its target GluN1/GluN2D^ΔCTD receptors (Rattus norvegicus, UniProt P35439+Q62645). The format is cell-based.
Experiment [8] has as its target GluN1^ΔCTD/GluN2C receptors (Rattus norvegicus, UniProt P35439+Q00961). The format is cell-based. The following applies: 100 µM compound; 10 µM L-glutamate/10 µM glycine (Fig. 2C). Summed up: as §1
For another experiment, the target named is GluN1/GluN2C receptors (Rattus norvegicus, UniProt P35439+Q00961). The format is cell-based. Summed up: as §3
GluN1/GluN2C receptors, sequence (Q00961 20-1237, other chains not shown): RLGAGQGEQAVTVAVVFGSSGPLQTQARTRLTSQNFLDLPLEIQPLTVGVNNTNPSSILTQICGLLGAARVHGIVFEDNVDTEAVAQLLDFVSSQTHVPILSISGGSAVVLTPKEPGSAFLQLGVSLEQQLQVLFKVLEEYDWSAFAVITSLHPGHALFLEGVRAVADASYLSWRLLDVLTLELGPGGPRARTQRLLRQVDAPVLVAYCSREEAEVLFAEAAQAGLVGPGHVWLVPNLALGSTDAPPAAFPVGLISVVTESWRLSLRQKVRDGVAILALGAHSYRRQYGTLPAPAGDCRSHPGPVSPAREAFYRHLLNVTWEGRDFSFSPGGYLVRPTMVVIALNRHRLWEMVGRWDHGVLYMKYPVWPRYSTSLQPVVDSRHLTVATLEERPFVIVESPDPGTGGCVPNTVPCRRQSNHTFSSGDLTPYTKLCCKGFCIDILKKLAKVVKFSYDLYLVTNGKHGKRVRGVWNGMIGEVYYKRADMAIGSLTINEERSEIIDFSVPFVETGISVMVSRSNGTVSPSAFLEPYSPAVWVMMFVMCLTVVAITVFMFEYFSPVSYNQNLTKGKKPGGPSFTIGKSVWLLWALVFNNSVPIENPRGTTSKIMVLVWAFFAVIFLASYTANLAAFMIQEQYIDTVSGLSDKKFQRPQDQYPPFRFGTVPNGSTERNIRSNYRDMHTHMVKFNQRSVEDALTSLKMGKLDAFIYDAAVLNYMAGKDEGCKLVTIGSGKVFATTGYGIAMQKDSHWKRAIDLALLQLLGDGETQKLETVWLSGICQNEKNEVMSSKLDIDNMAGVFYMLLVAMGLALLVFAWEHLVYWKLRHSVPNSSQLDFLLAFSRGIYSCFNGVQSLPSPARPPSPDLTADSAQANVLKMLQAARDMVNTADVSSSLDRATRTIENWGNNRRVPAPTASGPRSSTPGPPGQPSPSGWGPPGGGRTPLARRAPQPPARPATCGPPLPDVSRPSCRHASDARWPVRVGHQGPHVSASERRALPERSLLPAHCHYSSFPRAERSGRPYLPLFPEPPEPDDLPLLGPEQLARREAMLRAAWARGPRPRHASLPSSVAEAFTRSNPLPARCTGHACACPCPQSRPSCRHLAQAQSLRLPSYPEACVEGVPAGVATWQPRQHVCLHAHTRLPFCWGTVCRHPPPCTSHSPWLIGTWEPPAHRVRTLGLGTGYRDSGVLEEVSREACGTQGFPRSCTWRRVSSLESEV
Experiment [9] deals with GluN1^ΔCTD/GluN2B receptors (Rattus norvegicus, UniProt P35439+Q00960). The format is cell-based. The following applies: 100 µM compound; 10 µM L-glutamate/10 µM glycine (Fig. 2C). Summed up:
as §1

The mark [10] stands for this setting: 10 µM FSK and 1 mM IBMX for 10 minutes, 50 µM UBP684, 100 µM PS (Fig. 7B, C).
Where [11] appears, read: 100 µM compound, control cells for U73122 experiment (Fig. 6J).
Setting [12] is: 100 µM compound, 10 µM L-glutamate/10 µM glycine (Fig. 2B, 5A).
Setting [13] is: 100 µM compound, 10 µM L-glutamate/10 µM glycine (Fig. 2C).
[14] abbreviates: 10 µM compound, 10 µM L-glutamate/10 µM glycine (Fig. 4D).
Where [15] appears, read: 10 µM compound, 10 µM L-glutamate/10 µM glycine (Fig. 5C).
[16] abbreviates: 30 µM compound, 10 µM L-glutamate/10 µM glycine (Fig. 4A, 5B).
[17] abbreviates: 10 µM compound, 10 µM L-glutamate/10 µM glycine (Fig. 5D-F).
Where [18] appears, read: 10 µM compound, 10 µM L-glutamate/10 µM glycine, GluN2A^WT (Fig. 5D-F).
Where [19] appears, read: 30 µM compound, vs WT (Fig. 5B).

Read-outs that look alike come from different tables or passages of the source.

Results on 11 compounds are retold here after article PMC7058367 (Biochemical pharmacology, 2018).

GluN1/GluN2D^ΔCTD receptors, sequence (Q62645 28-869 limits assumed, stated change not applied, other chains not shown): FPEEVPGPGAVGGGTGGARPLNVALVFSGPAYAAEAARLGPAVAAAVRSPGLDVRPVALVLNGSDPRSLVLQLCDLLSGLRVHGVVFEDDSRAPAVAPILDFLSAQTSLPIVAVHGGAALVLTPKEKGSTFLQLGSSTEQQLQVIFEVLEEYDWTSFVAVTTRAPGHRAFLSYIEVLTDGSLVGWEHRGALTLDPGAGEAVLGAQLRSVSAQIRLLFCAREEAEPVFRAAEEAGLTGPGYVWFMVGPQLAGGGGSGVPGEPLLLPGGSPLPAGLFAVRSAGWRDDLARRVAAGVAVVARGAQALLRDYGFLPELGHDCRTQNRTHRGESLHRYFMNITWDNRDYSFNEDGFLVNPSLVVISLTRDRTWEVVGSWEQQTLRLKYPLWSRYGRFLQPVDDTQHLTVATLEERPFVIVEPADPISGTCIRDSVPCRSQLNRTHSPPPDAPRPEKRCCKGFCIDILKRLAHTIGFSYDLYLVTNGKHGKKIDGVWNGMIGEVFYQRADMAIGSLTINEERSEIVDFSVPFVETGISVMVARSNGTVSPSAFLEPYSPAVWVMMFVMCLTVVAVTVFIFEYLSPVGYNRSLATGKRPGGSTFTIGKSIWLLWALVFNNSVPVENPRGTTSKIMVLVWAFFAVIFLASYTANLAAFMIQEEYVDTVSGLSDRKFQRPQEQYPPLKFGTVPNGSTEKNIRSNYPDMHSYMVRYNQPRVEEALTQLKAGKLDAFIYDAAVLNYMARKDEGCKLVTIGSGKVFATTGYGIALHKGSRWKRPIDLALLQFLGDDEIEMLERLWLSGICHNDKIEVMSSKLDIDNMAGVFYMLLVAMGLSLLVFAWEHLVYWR
GluN1/GluN2D receptors, sequence (Q62645 28-1323, other chains not shown): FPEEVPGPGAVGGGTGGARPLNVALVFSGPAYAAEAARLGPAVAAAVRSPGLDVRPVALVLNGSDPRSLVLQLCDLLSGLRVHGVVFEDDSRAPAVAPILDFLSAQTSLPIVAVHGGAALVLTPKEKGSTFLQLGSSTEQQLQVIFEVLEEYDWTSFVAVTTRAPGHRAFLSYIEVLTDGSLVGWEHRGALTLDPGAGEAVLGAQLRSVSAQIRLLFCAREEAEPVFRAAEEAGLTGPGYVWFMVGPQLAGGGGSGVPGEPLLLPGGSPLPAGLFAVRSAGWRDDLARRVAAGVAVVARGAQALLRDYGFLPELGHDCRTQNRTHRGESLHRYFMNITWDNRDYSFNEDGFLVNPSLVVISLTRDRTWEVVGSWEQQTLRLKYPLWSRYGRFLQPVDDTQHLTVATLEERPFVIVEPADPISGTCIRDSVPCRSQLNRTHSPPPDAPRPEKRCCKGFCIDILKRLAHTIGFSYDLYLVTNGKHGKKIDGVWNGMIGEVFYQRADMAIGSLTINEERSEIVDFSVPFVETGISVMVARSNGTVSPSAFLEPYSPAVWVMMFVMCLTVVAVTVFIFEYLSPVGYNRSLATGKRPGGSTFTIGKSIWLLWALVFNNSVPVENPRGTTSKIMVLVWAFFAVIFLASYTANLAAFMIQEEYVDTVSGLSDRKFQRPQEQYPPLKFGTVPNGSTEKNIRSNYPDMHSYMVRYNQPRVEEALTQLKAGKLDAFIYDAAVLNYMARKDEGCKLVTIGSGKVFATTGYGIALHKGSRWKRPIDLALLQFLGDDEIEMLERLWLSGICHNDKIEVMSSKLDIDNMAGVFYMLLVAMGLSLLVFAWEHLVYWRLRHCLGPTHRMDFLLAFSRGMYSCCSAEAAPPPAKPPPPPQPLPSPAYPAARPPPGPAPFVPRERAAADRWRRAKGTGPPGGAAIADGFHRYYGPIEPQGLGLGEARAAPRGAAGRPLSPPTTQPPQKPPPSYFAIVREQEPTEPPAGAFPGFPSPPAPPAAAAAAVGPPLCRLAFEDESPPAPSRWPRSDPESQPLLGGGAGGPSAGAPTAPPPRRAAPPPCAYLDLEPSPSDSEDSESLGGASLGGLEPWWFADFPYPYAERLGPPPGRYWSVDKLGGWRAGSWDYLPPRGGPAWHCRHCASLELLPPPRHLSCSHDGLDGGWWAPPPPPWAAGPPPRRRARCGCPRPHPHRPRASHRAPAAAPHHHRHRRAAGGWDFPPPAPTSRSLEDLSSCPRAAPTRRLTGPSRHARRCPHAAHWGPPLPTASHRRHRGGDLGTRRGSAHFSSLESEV
GluN1^ΔCTD/GluN2D receptors, sequence (Q62645 28-1323, stated change not applied, other chains not shown): as the sequence (Q62645 28-1323, other chains not shown) above
GluN1^ΔCTD/GluN2C receptors, sequence (Q00961 20-1237, stated change not applied, other chains not shown): as the sequence (Q00961 20-1237, other chains not shown) above

In the case of 5-Pregnen-3β-ol-20-onesulphate [PS], the “effect of PKC activation by PMA on PAM activity” value on GluN1/GluN2B receptors (2 µM PMA for 10 minutes, 50 µM UBP684, 100 µM PS (Fig. 7E, F)) is “unaffected”; in [1] (2 µM PMA for 10 minutes, 50 µM UBP684, 100 µM PS (Fig. 7G, H)) it was “significantly increased”. For the same compound, the “effect of PKA activation on % potentiation” value at GluN1/GluN2B receptors (setting [10]) and at GluN1/GluN2A receptors (setting [10]) was “unchanged” each time. Also, the “% potentiation of agonist-evoked current” value at GluN1/GluN2B receptors (setting [11]) stood at 82 ± 10%; in [3] (setting [13]) it was 32 ± 4%; in experiment [6] (100 µM compound), 74 ± 10%; on GluN1/GluN2A receptors (setting [11]), 45 ± 3%; in [9], 156 ± 25%. In addition, the “effect of EGTA injection on modulation” value on GluN1/GluN2B receptors (5 mM EGTA injected vs controls (Fig. 6F)) and at GluN1/GluN2A receptors (5 mM EGTA injected vs controls (Fig. 6E)) was “no significant effect” throughout. In addition, the “% inhibition of agonist-evoked current” value worked out at 23 ± 4% in experiment [1] (setting [12]); 89 ± 2% in experiment [2] (setting [12]); 45 ± 6% in experiment [5] (setting [13]); 49 ± 8% in experiment [7] (setting [12]); 66 ± 5% in experiment [8]. Also, the “modulation in dose-response experiment” value in experiment [1] (all doses, the lowest being 3 µM, 10 µM L-glutamate/10 µM glycine (Fig. 3)) is given as “NAM activity at all doses”. In addition, the “change of GluN1-GFP fluorescence lifetime (movement of the GluN1 CTD)” value in experiment [4] is “did not affect”. Also, the IC50 came to 149.8 ± 18.0% against GluN1/GluN2D receptors (10 µM L-glutamate/10 µM glycine, WT GluN1/GluN2D (Fig. 3)) and 76.7 ± 19.1% in experiment [7] (10 µM L-glutamate/10 µM glycine (Fig. 3)). For the same compound, the “effect of EGTA injection on potentiation/modulation” value at GluN1/GluN2D receptors (5 mM EGTA injected vs controls (Fig. 6D, H)) is “no significant effect”; at GluN1/GluN2C receptors (5 mM EGTA injected vs controls (Fig. 6C, G)), “no significant effect”.

For the compound `COc1ccc(OCC2c3cc(OC)c(OC)cc3CCN2C(=O)c2cccc(Cl)c2)cc1` (stereo not drawn) [CIQ], the “% potentiation of agonist-evoked current” value in experiment [2] (setting [14]) is 113 ± 13%; on GluN1/GluN2D receptors (10 µM compound, 10 µM L-glutamate/10 µM glycine, GluN2D^WT (Fig. 4D)) it was 72 ± 11%; in experiment [7] (setting [14]), 48 ± 5%; at GluN1/GluN2C receptors (10 µM compound, 10 µM L-glutamate/10 µM glycine, GluN2C^WT (Fig. 4D)), 89 ± 8%. Besides, the “effect of GluN1 CTD-deletion on PAM activity” value in [5] (10 µM compound, vs wild-type GluN1/GluN2D (Fig. 4F)) was “significantly reduced”.

As for `Cc1ccc2[nH]c(=O)c(C3=NN(C(=O)CCC(=O)O)C(c4ccc(Br)cc4)C3)c(-c3ccccc3)c2c1` (stereo not drawn) [DQP-1105], the “% inhibition of agonist-evoked current” value was 82 ± 4% in experiment [1] (50 µM compound, 10 µM L-glutamate/10 µM glycine (Fig. 5C)); 79 ± 4% in experiment [2] (setting [15]); 87 ± 1% on GluN1/GluN2D receptors (10 µM compound, 10 µM L-glutamate/10 µM glycine, GluN2D^WT (Fig. 5C)); 39 ± 3% on GluN1/GluN2A receptors (50 µM compound, 10 µM L-glutamate/10 µM glycine, WT (Fig. 5C)); 97 ± 2% in experiment [7] (setting [15]); 69 ± 2% at GluN1/GluN2C receptors (10 µM compound, 10 µM L-glutamate/10 µM glycine, WT (Fig. 5C)). In [3], the “effect of GluN1 CTD-deletion on modulator activity at GluN2A receptors” value (“effect … at GluN2A receptors” for short) was “did not observe any effect”.

For `CCN(Cc1cc(=O)n2c3c(sc2n1)CCC3)c1ccc(F)cc1` [GNE-8324], the “% inhibition of agonist-evoked current” value in experiment [1] (setting [16]) was found to be 11 ± 2%. Moreover, the “effect … at GluN2A receptors” value in [3] was “unaffected”. The “% potentiation of agonist-evoked current” value on GluN1/GluN2A receptors (30 µM compound, 10 µM L-glutamate/10 µM glycine, GluN2A^WT (Fig. 4A)) is listed as 35 ± 4%.

Regarding `Cc1ncc(CNC(=O)c2cnc(CNS(=O)(=O)c3ccc(F)c(Cl)c3)cn2)s1` [MPX-004], the “% inhibition of agonist-evoked current” value was found to be 29 ± 13% in [1] (setting [17]) and 75 ± 8% at GluN1/GluN2A receptors (setting [18]).

With `Cc1ncc(CNC(=O)c2cnc(CNS(=O)(=O)c3ccc(F)c(F)c3)c(C)n2)s1` [MPX-007], the “% inhibition of agonist-evoked current” value in experiment [1] (setting [17]) was 36 ± 6%; on GluN1/GluN2A receptors (setting [18]), 77 ± 9%.

With `CC(=O)[C@H]1CC[C@H]2[C@@H]3CC[C@@H]4C[C@H](OS(=O)(=O)O)CC[C@]4(C)[C@H]3CC[C@]12C` [PAS, 5β-pregnan-3α-ol-20-onesulphate], the “% inhibition of agonist-evoked current” value on GluN1/GluN2B receptors (100 µM compound, 10 µM L-glutamate/10 µM glycine, GluN2B^WT (Fig. 5A)) is 67 ± 1%; in experiment [1] (setting [12]), 89 ± 2%; in [2] (setting [12]) it was 93 ± 1%; in experiment [6] (100 µM compound, 10 µM L-glutamate/10 µM glycine (Fig. 5A)), 76 ± 3%; at GluN1/GluN2A receptors (100 µM compound, 10 µM L-glutamate/10 µM glycine, GluN2A^WT (Fig. 5A)), 61 ± 3%; in experiment [7] (setting [12]), 85 ± 5%. Besides, the “effect … at GluN2A receptors” value in [3] is “did not observe any effect”.

`COC(=O)c1ccc(C2C(C(C)=O)=C(O)C(=O)N2CCc2c(C)[nH]c3ccccc23)cc1` (stereo not drawn) [PYD-106]: the “% potentiation of agonist-evoked current” value in [2] (30 µM compound, 10 µM L-glutamate/10 µM glycine (Fig. 4C)) turned out to be 21 ± 3%; on GluN1/GluN2C receptors (30 µM compound, 10 µM L-glutamate/10 µM glycine, GluN2C^WT (Fig. 4C)), 64 ± 4%.

For `NCCCNCCCCNCCCN` [Spermine], the “% potentiation of agonist-evoked current” value in experiment [6] (100 µM compound) was determined as 57 ± 5%.

Consider `O=C(NNC(=O)c1ccc(CNS(=O)(=O)c2ccc(F)c(Cl)c2)cc1)c1ccccc1` [TCN-201], for which the “% inhibition of agonist-evoked current” value in experiment [1] (setting [17]) is listed as 53 ± 5%; at GluN1/GluN2A receptors (setting [18]), 82 ± 2%. Moreover, in experiment [3], the “effect … at GluN2A receptors” value is on record as “did not observe any effect”.

For the compound `O=C(O)c1cc2cc(/C=C/c3ccccc3[N+](=O)[O-])ccc2cc1O` [UBP792], the “% inhibition of agonist-evoked current” value in [1] (setting [16]) was 64 ± 6%; on GluN1/GluN2D receptors (30 µM compound, 10 µM L-glutamate/10 µM glycine, wild-type (Fig. 5B)), 86 ± 1%; at GluN1/GluN2A receptors (30 µM compound, 10 µM L-glutamate/10 µM glycine, WT (Fig. 5B)), 22 ± 8%; in experiment [7] (30 µM compound, 10 µM L-glutamate/10 µM glycine (Fig. 5B)), 68 ± 7%. Further, in experiment [2] (setting [19]), the “effect of GluN2C CTD-deletion on NAM activity” value is “did not display a significant effect”. Moreover, the “effect of GluN2B CTD-deletion on NAM activity” value in experiment [6] (setting [19]) is recorded as “did not display a significant effect”.
